For one data set, the system named is S. aureus MRSA. The data set can be described thus: MIC, microdilution susceptibility test. The conditions noted are these: strain used in peritonitis model; Mueller–Hinton broth. Type of data set: cell-based, Staphylococcus aureus. An outline of the steps:
(§1)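 Strains were stored at −80 °C and subcultured in LB broth before use. MIC was determined by broth microdilution following NCCLS guidelines in Mueller–Hinton broth with logarithmic-phase bacteria. Values are the mean of at least four independent experiments.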

The next data set has as its system P. aeruginosa ATCC 27853. The data set can be described thus: MIC, microdilution susceptibility test. Format: cell-based, Pseudomonas aeruginosa. The conditions noted are these: strain used in peritonitis model; Mueller–Hinton broth. An outline of the steps:
as §1
In general terms: In broth dilution the organism is exposed to a series of concentrations in liquid medium.

The test system of a further data set is E. coli O18:K1:H7 Bort. The data set can be described thus: MIC, microdilution susceptibility test. The conditions noted are these: strain used in peritonitis model; Mueller–Hinton broth. Type of data set: cell-based, Escherichia coli. A digest of the protocol: as §1
The test system of data set [1] is Gram-negative and -positive clinical isolates. The data set can be described thus: MIC, microdilution susceptibility test, whole panel of clinical isolates. Format: cell-based. The following applies: 53 bacterial isolates incl. antibiotic-resistant strains. A digest of the protocol:
as §1

In the next data set the test system is Gram-positive strains. The data set can be described thus: MIC, microdilution susceptibility test, Gram-positive isolates. The following applies: Gram-positive strains (Fig. 1 and Table 2). Format: cell-based. An outline of the steps:
as §1

In data set [2] the test system is human herpes simplex virus type 1 (HSV-1). The data set can be described thus: Virus yield inhibition assay. The conditions noted are these: mean of two independent experiments in triplicate. Type of data set: cell-based, HSV-1 in Vero76 cells. A digest of the protocol: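 Confluent Vero76 monolayers were infected with 10^4 […] HSV-1 together with test peptide in MEM for 30 min at 37 °C, washed with PBS, and incubated 24 h. They were freeze-thawed three times. Ten-fold supernatant dilutions were adsorbed 1 h onto fresh monolayers under a 0.8% carboxymethylcellulose/2% FCS overlay for 3 days. Plaques were stained with crystal violet and counted as % inhibition versus untreated controls. Triplicates, repeated.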

In a further data set the test system is mammalian cells. The following applies: cited from earlier work.
The test system of the next data set is Vero76 cells. The data set can be described thus: Peptide cytotoxicity, neutral red uptake assay. The conditions noted are these: for Cell survival: 30 min at 37°C, neutral red uptake after 48 h, uninfected cells. Format: cell-based. A digest of the protocol: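 Confluent uninfected Vero76 monolayers (MEM, 10% FCS, penicillin/streptomycin) were exposed to test peptide (0.5–50 μM range, in MEM) for 30 min at 37 °C, 5% CO2. Cells were washed and kept 48 h in growth medium, then given 50 μg/ml neutral red for 3 h. They were fixed in formaldehyde/CaCl2, the dye was extracted with acidified ethanol, and A550 was read. Triplicates, two experiments.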

Data set [3] has as its system A. baumannii and P. aeruginosa. The data set can be described thus: MIC, microdilution susceptibility test. Type of data set: cell-based, Acinetobacter baumanni, Pseudomonas aeruginosa. The conditions noted are these: clinical isolates (Fig. 2). An outline of the steps:
as §1

The conditions of data set [4]: 12 mg/kg peptide i.v.; cited from earlier work.
For another data set, the system named is Gram-negative species. The data set can be described thus: MIC, microdilution susceptibility test, Gram-negative isolates. Type of data set: cell-based. The following applies: Gram-negative species (Fig. 2 and Table 2). An outline of the steps: as §1
Another data set in a line: In vivo toxicity, i.v. Details: species or system male Balb/c mice. The following applies: single dose, Litchfield and Wilcoxon. A digest of the protocol:
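Male Balb/c mice (about 20 g, 4 weeks old) received a single i.v. injection of increasing doses of test peptide in sterile PBS, with vehicle-only controls. Behaviour and survival were monitored for 7 days. LD50 was calculated by the Litchfield–Wilcoxon method.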

No end group written: not given here.

One may read the MIC as the lowest concentration that inhibits growth of the organism. Low values mean inhibition by little substance, high ones a need for much substance. For the substance ILRAWKKYGPIIVPIIRI-NH2 [BMAP-28(10–27)], the minimal inhibitory concentration (MIC) in the data set on S. aureus MRSA stood at 8 µM; in the data set with P. aeruginosa ATCC 27853, 8 µM; with E. coli O18:K1:H7 Bort it was 2 µM.

Take “GGLRSLGRKILRAWKKYGPIIVPIIRI-NH2 [BMAP-28]”: the “MIC values in most cases” value in [1] lay in the range of 1 to 8 µM. Besides, the MIC values in the data set on Gram-positive strains lay in the range of 1 to 8 µM. The MIC with S. aureus MRSA, against P. aeruginosa ATCC 27853 and with E. coli O18:K1:H7 Bort was 2 µM throughout. The Virus yield inhibition in [2] (0.5 μM peptide) is recorded as 10%; in data set [2] (5 μM peptide), 72%. Also, the “concentration range toxic to mammalian cells” value with mammalian cells is “above 10 μM”. The Cell survival with Vero76 cells (0.5 μM peptide) was determined as 100%; with Vero76 cells (5 μM peptide), 83%; with Vero76 cells (50 μM peptide) it was 5%. The “cells taking up the neutral red dye (cytotoxicity)” value with Vero76 cells (5 μM peptide) is 17%.

In the case of “GGLRSLGRKILRAWKKYGPQATPATRQ-NH2 [mBMAP-28]”, the MIC values against Gram-positive strains was > 32 µM. Moreover, the minimum inhibitory concentration (MIC) in the data set with S. aureus MRSA is >32 µM; against P. aeruginosa ATCC 27853, 2 µM; in the data set on E. coli O18:K1:H7 Bort, 2 µM. The MICs in data set [3] fell in the range of 0.25 to 1 µM.

On to GGLRSLGRKILRAWKKYG-NH2 [BMAP-28(1–18)], for which the results for the minimal inhibitory concentration (MIC) with S. aureus MRSA, against P. aeruginosa ATCC 27853 and with E. coli O18:K1:H7 Bort were 4 to 8 µM, 2 µM and 2 µM, respectively. Also, the “cytotoxic and haemolytic activities” value with mammalian cells was “virtually devoid”. Moreover, the “toxicity to Vero cells” value in the data set with Vero76 cells (5 μM peptide) was “not toxic”.

Turning to GRFKRFRKKFKKLFKKLS-NH2 [BMAP-27(1–18)], the results for the minimal inhibitory concentration (MIC) with S. aureus MRSA, against P. aeruginosa ATCC 27853 and with E. coli O18:K1:H7 Bort were 4 to 8 µM, 2 µM and 8 µM, respectively. For the same substance, the “cytotoxic and haemolytic activities” value in the data set on mammalian cells is on record as “virtually devoid”.

In the case of “indolicidin: a bovine cathelicidin peptide (ILPWKWPWWPWRR; ends and bridges not checked; UniProt P33046 131-143, looked up)”, the “toxicity to mice when injected i.v.” value in data set [4] is given as “all treated animals died”.

One may read the LD50 as the dose expected to kill half of the subjects tested. For the substance “GRFKRFRKKFKKLFKKLSPVIPLLHL-NH2 [BMAP-27]”, the “MIC values in most cases” value in data set [1] was 1 to 8 µM. The substance also yielded an MIC values against Gram-negative species of 1 to 2 µM. In addition, the values for the MIC against S. aureus MRSA, with P. aeruginosa ATCC 27853 and against E. coli O18:K1:H7 Bort were 4 µM, 1 µM and 0.5 µM, respectively. Moreover, the “concentration range toxic to mammalian cells” value in the data set on mammalian cells is “above 10 μM”. In addition, the “cytotoxicity to Vero cells” value with Vero76 cells (lowest peptide concentration tested (range 0.5–50 μM)) was “cytotoxic even at the lowest peptide concentration tested”. In “In vivo toxicity, i.v.”, this substance yielded an LD50 of 10 mg/kg.

Values taken from publication PMC7124310 (Peptides, 2003).
